ChEMBL document CHEMBL1121771, “Chemistry and hypoglycemic activity of benzimidoylpyrazoles” (J Med Chem, 1981)

Experiments:
Cavia porcellus [1] = assay: Percent reduction in blood glucose after perorally administration of compound at 100 mg/kg in normal fasted guinea pig; assay type: functional; settings: route oral
Outline: (§1)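 Hartley guinea pigs (450-500 g), male and female, grouped by sex in fours, food withheld 18 h, water allowed. Zero-time blood taken by cardiac puncture, then oral dosing, with a second cardiac sample 5 h later. Reported as percent change in blood glucose relative to the pretreatment value.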

Cavia porcellus [2] = assay: Percent reduction in blood glucose after perorally administration of compound at 125 mg/kg in normal fasted guinea pig; assay type: functional; settings: route oral; outline: as §1
Cavia porcellus [3] = assay: Percent reduction in blood glucose after perorally administration of compound at 150 mg/kg in normal fasted guinea pig; assay type: functional; settings: route oral; outline: as §1
Cavia porcellus [4] = assay: Percent reduction in blood glucose after perorally administration of compound at 160 mg/kg in normal fasted guinea pig; assay type: functional; settings: route oral; outline: as §1
[5] = Lethal dose after intraperitoneal administration in mouse; settings: in vivo, ip
[6] = Lethal dose after peroral administration in mouse; settings: in vivo, po
Rattus norvegicus [7] = assay: Percent reduction in blood glucose after perorally administration of compound at 500 mg/kg in glucose-primed rat; assay type: functional; settings: route oral
Outline: (§2)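 Male Sprague-Dawley rats (140-150 g), groups of six, fasted 16 h, then given 100 mg glucose sc in 0.5 mL isotonic NaCl. Test compound given orally right after as an aqueous carboxymethylcellulose suspension (0.5 mL); controls received vehicle. Blood was taken by cardiac puncture under light ether anesthesia 2 h later. Glucose measured by Autoanalyzer modification of Hoffman method; mean percent change versus control group.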

Rattus norvegicus [8] = assay: Percent reduction in blood glucose after perorally administration of compound at 10 mg/kg in glucose-primed rat; assay type: functional; settings: route oral; outline: as §2
Rattus norvegicus [9] = assay: Percent reduction in blood glucose after perorally administration of compound at 10 mg/kg in adrenalectomized rat(p= 0.05); assay type: functional; settings: route oral
Rattus norvegicus [10] = assay: Percent reduction in blood glucose after perorally administration of compound at 100 mg/kg in alloxanized rat; assay type: functional; settings: route oral
Outline: (§3)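 Male Sprague-Dawley rats (180-220 g) made diabetic with 225 mg/kg alloxan monohydrate intraabdominally; glucosuria checked by reagent strip after 3 days, positives grouped in sixes. Control tail-vein blood taken, oral compound given, blood resampled at 5 h. Reported as percent change in blood glucose versus pretreatment.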

Rattus norvegicus [11] = assay: Percent reduction in blood glucose after perorally administration of compound at 25 mg/kg in glucose-primed rat; assay type: functional; settings: route oral; outline: as §2
Rattus norvegicus [12] = assay: Percent reduction in blood glucose after perorally administration of compound at 25 mg/kg in non-glucose-primed rat; assay type: functional; settings: route oral
Rattus norvegicus [13] = assay: Percent reduction in blood glucose after perorally administration of compound at 250 mg/kg in glucose-primed rat; assay type: functional; settings: route oral; outline: as §2
Rattus norvegicus [14] = assay: Percent reduction in blood glucose after perorally administration of compound at 20 mg/kg in adrenalectomized rat; assay type: functional; settings: route oral
Rattus norvegicus [15] = assay: Blood glucose concentration at 2 hours after the administration in glucose-primed rat; assay type: functional; outline: as §2
Rattus norvegicus [16] = organism: Rattus norvegicus; assay: Percent change in blood glucose concentration in glucose-primed rat to that of control rats.; assay type: functional; outline: as §2
Rattus norvegicus [17] = assay: Blood glucose concentration 2 hours after the administration in glucose-primed rat at 100 mg/kg.; assay type: functional; outline: as §2
Cavia porcellus [18] = assay: Percent reduction in blood glucose after perorally administration of compound at 30 mg/kg in normal fasted guinea pig; assay type: functional; settings: route oral; outline: as §1
Rattus norvegicus [19] = assay: Percent reduction in blood glucose after perorally administration of compound at 29.2 mg/kg in alloxanized rat; assay type: functional; settings: route oral; outline: as §3
Rattus norvegicus [20] = assay: Percent reduction in blood glucose after perorally administration of compound at 100 mg/kg in non-glucose-primed rat; settings: route oral
Rattus norvegicus [21] = assay: Percent reduction in blood glucose after perorally administration of compound at 25 mg/kg in adrenalectomized rat; settings: route oral
Rattus norvegicus [22] = assay: Percent reduction in blood glucose after perorally administration of compound at 100 mg/kg in glucose-primed rat; assay type: functional; settings: route oral; outline: as §2
Rattus norvegicus [23] = assay: Percent reduction in blood glucose after perorally administration of compound at 300 mg/kg in non-glucose-primed rat; settings: route oral
Cavia porcellus [24] = assay: Percent reduction in blood glucose after perorally administration of compound at 25 mg/kg in normal fasted guinea pig; assay type: functional; settings: route oral; outline: as §1
Rattus norvegicus [25] = assay: Percent reduction in blood glucose after perorally administration of compound at 80 mg/kg in non-glucose-primed rat; assay type: functional; settings: route oral
Rattus norvegicus [26] = assay: Percent reduction in blood glucose after perorally administration of compound at 120 mg/kg in non-glucose-primed rat; assay type: functional; settings: route oral
Rattus norvegicus [27] = assay: Percent reduction in blood glucose after perorally administration of compound at 300 mg/kg in alloxanized rat; assay type: functional; settings: route oral; outline: as §3
Rattus norvegicus [28] = assay: Percent reduction in blood glucose after perorally administration of compound at 50 mg/kg in glucose-primed rat; assay type: functional; settings: route oral; outline: as §2
Rattus norvegicus [29] = assay: Percent reduction in blood glucose after perorally administration of compound at 100 mg/kg in non-glucose-primed rat; assay type: functional; settings: route oral
Rattus norvegicus [30] = assay: Percent reduction in blood glucose after perorally administration of compound at 25 mg/kg in adrenalectomized rat; assay type: functional; settings: route oral

## Cc1ccc(S(=O)(=O)NC(=O)NN2CCCCCC2)cc1 [TOLAZAMIDE]
Cavia porcellus [1]
  Reduction: 33.5%
Cavia porcellus [2]
  Reduction: 26.7%
Cavia porcellus [3]
  Reduction: 30.4%
Cavia porcellus [4]
  Reduction: 25%
[5]
  LD50: 1000 mg/kg
[6]
  LD50: 1000 mg/kg
Rattus norvegicus [7]
  Reduction: 51.1%
Rattus norvegicus [8]
  Reduction: 28.1%
Rattus norvegicus [9]
  Reduction: 75.8%
Rattus norvegicus [10]
  Reduction: 0%
Rattus norvegicus [11]
  Reduction: 50%
Rattus norvegicus [12]
  Reduction: 29.4%
Rattus norvegicus [13]
  Reduction: 42.9%
Rattus norvegicus [14]
  Reduction: 85.6%

## COC(=O)c1cc(C)n(/C(=N\c2ccc(OC)c(OC)c2)c2ccccc2)n1
Rattus norvegicus [15]
  Blood glucose: 58%
Rattus norvegicus [16]
  Change: 34.1%

## CCC/N=C(/c1ccccc1)n1nc(C(=O)OC)cc1C
Rattus norvegicus [17]
  Blood glucose: 80.5%
Rattus norvegicus [16]
  Change: 6.2%

## COC(=O)c1cc(C)n(/C(=N\C2CCCCC2)c2ccccc2)n1
Cavia porcellus [18]
  Reduction: 0%
[5]
  LD50: 1000 mg/kg
[6]
  LD50: 1000 mg/kg
Rattus norvegicus [15]
  Blood glucose: 52.1%
  Reduction: 27%
Rattus norvegicus [16]
  Change: 34.5%
Rattus norvegicus [19]
  Reduction: 29.5%
Rattus norvegicus [20]
  Reduction: 7.6%
Rattus norvegicus [21]
  Reduction: 32%

## COC(=O)c1cc(-c2ccc(Cl)cc2)n(/C(=N\C2CCCCC2)c2ccccc2OC)n1
Rattus norvegicus [17]
  Blood glucose: 69.2%
Rattus norvegicus [16]
  Change: 12.9%

## COC(=O)c1cc(C)n(/C(=N\CC(C)C)c2cccc(C(F)(F)F)c2)n1
Rattus norvegicus [17]
  Blood glucose: 62.2%
Rattus norvegicus [16]
  Change: 25.2%

## COC(=O)c1cc(C)n(/C(=N\c2ccccc2)c2ccccc2C)n1
Rattus norvegicus [15]
  Blood glucose: 57.7%
Rattus norvegicus [16]
  Change: 21.4%

## COC(=O)c1cc(-c2ccc(Cl)cc2)n(/C(=N\c2ccc(OC)cc2)c2ccccc2)n1
Rattus norvegicus [17]
  Blood glucose: 78.4%
Rattus norvegicus [16]
  Change: 3.9%

## COC(=O)c1cc(C)n(/C(=N\CC(C)C)c2ccc(F)cc2)n1
Rattus norvegicus [17]
  Blood glucose: 68.9%
Rattus norvegicus [16]
  Change: 1.3%

## COC(=O)c1cc(C)n(/C(=N\c2ccccc2)c2ccccc2Cl)n1
Rattus norvegicus [17]
  Blood glucose: 70%
Rattus norvegicus [16]
  Change: 8.9%

## COC(=O)c1cc(-c2ccc(Cl)cc2)n(/C(=N\c2ccc(Cl)cc2)c2ccccc2)n1
Rattus norvegicus [17]
  Blood glucose: 77.7%
Rattus norvegicus [16]
  Change: 1.2%

## COC(=O)c1cc(C)n(/C(=N\c2ccc(Cl)cc2)c2ccccc2)n1
Rattus norvegicus [17]
  Blood glucose: 78.7%
Rattus norvegicus [16]
  Change: 5.5%

## CCCCNC(=N)NC(=N)N [BUFORMIN]
Cavia porcellus [18]
  Reduction: 50%
[5]
  LD50: 140 mg/kg
[6]
  LD50: 300 mg/kg
Rattus norvegicus [22]
  Reduction: 0%
Rattus norvegicus [19]
  Reduction: 21.9%
Rattus norvegicus [23]
  Reduction: 25.9%

## COC(=O)c1cc(C)n(/C(=N\C2CCCCC2)c2ccccc2OC)n1
Rattus norvegicus [15]
  Blood glucose: 68.4%
Rattus norvegicus [16]
  Change: 20.5%

## COC(=O)c1cc(C)n(/C(=N\c2cccc(C)c2C)c2ccccc2)n1
Rattus norvegicus [17]
  Blood glucose: 75.6%
Rattus norvegicus [16]
  Change: 8.3%

## N=C(N)NC(=N)NCCc1ccccc1 [PHENFORMIN]
Cavia porcellus [24]
  Reduction: 46%
Rattus norvegicus [25]
  Reduction: 25.3%
Rattus norvegicus [22]
  Reduction: 0%
Rattus norvegicus [10]
  Reduction: 62%
Rattus norvegicus [26]
  Reduction: 52.9%

## COC(=O)c1cc(C)n(/C(=N\CCC(C)C)c2ccccc2)n1
Rattus norvegicus [17]
  Blood glucose: 91.3%
Rattus norvegicus [16]
  Change: 1.3%

## COC(=O)c1cc(C)n(/C(=N\c2ccccc2)c2ccccc2)n1
Rattus norvegicus [15]
  Blood glucose: 58%
Rattus norvegicus [16]
  Change: 34.3%

## Cc1cc(C)n(/C(=N\C2CCCCC2)c2ccccc2)n1
Rattus norvegicus [17]
  Blood glucose: 69.8%
Rattus norvegicus [16]
  Change: 13.6%

## COC(=O)c1cc(C)n(/C(=N\c2ccc(OC)cc2)c2ccccc2)n1
Cavia porcellus [1]
  Reduction: 21%
[5]
  LD50: 1000 mg/kg
[6]
  LD50: 1000 mg/kg
Rattus norvegicus [15]
  Blood glucose: 62.2%
Rattus norvegicus [16]
  Change: 40%
Rattus norvegicus [27]
  Reduction: 49%
Rattus norvegicus [28]
  Reduction: 33.8%
Rattus norvegicus [22]
  Reduction: 51.3%
Rattus norvegicus [29]
  Reduction: 31.5%
Rattus norvegicus [11]
  Reduction: 35.2%
Rattus norvegicus [30]
  Reduction: 44.3%

## Cc1cc(C)n(/C(=N\CC(C)C)c2ccccc2)n1
Rattus norvegicus [17]
  Blood glucose: 62.8%
Rattus norvegicus [16]
  Change: 10.6%

## COC(=O)c1cc(C)n(/C(=N\c2ccc(C)cc2)c2ccc(C)cc2)n1
Rattus norvegicus [15]
  Blood glucose: 60.4%
Rattus norvegicus [16]
  Change: 25.4%

## COC(=O)c1cc(-c2ccc(Cl)cc2)n(/C(=N\c2ccccc2)c2ccccc2)n1
Rattus norvegicus [17]
  Blood glucose: 81.1%
Rattus norvegicus [16]
  Change: 5.6%

## CC/N=C(/c1ccccc1)n1nc(C(=O)OC)cc1C
Rattus norvegicus [17]
  Blood glucose: 54.9%
Rattus norvegicus [16]
  Change: 34%

## COC(=O)c1cc(-c2ccc(Cl)cc2)n(/C(=N\c2ccc(C)cc2)c2ccc(C)cc2)n1
Rattus norvegicus [17]
  Blood glucose: 69.8%
Rattus norvegicus [16]
  Change: 9%

## COC(=O)c1cc(C)n(/C(=N\c2ccccc2OC)c2ccccc2)n1
Rattus norvegicus [15]
  Blood glucose: 96%
Rattus norvegicus [16]
  Change: 35.1%

## COC(=O)c1cc(C)n(/C(=N\c2ccc(C)cc2)c2ccccc2)n1
Rattus norvegicus [15]
  Blood glucose: 71.9%
Rattus norvegicus [16]
  Change: 18.9%

## COC(=O)c1cc(C)n(/C(=N\c2cccc(C(F)(F)F)c2)c2ccccc2)n1
Rattus norvegicus [15]
  Blood glucose: 57.9%
Rattus norvegicus [16]
  Change: 33.5%

## COC(=O)c1cc(C)n(/C(=N\CC(C)C)c2ccc(C)cc2)n1
Rattus norvegicus [17]
  Blood glucose: 65.2%
Rattus norvegicus [16]
  Change: 19%

## COc1ccc(/N=C(/c2ccccc2)n2nc(C)cc2C)cc1
Rattus norvegicus [15]
  Blood glucose: 60.6%
Rattus norvegicus [16]
  Change: 27.2%

## CC/N=C(/c1ccccc1)n1nc(C)cc1C
Rattus norvegicus [17]
  Blood glucose: 58.6%
Rattus norvegicus [16]
  Change: 24.7%

## COC(=O)c1cc(-c2ccc(Cl)cc2)n(/C(=N\c2ccccc2)c2ccccc2C)n1
Rattus norvegicus [17]
  Blood glucose: 71.1%
Rattus norvegicus [16]
  Change: 6.3%

## CCCC/N=C(/c1ccccc1)n1nc(C(=O)OC)cc1C
Rattus norvegicus [17]
  Blood glucose: 66.1%
Rattus norvegicus [16]
  Change: 21.2%

## C=CC/N=C(/c1ccccc1)n1nc(C(=O)OC)cc1C
Rattus norvegicus [17]
  Blood glucose: 69.6%
Rattus norvegicus [16]
  Change: 7%

## COC(=O)c1cc(C)n(/C(=N\c2ccccc2)c2ccccc2OC)n1
Rattus norvegicus [15]
  Blood glucose: 58.3%
Rattus norvegicus [16]
  Change: 25.7%

## Cc1cc(C)n(/C(=N\c2ccccc2)c2ccccc2)n1
Rattus norvegicus [15]
  Blood glucose: 72.1%
Rattus norvegicus [16]
  Change: 18.3%

## COC(=O)c1cc(C)n(/C(=N\CC(C)C)c2ccccc2)n1
Rattus norvegicus [17]
  Blood glucose: 59.7%
Rattus norvegicus [16]
  Change: 25.5%

## COC(=O)c1cc(C)n(/C(=N\c2cccc(OC)c2)c2ccccc2)n1
Rattus norvegicus [15]
  Blood glucose: 63%
Rattus norvegicus [16]
  Change: 22%

## COC(=O)c1cc(-c2ccc(Cl)cc2)n(/C(=N\C2CCCCC2)c2ccccc2)n1
Rattus norvegicus [17]
  Blood glucose: 84.9%
Rattus norvegicus [16]
  Change: 4.4%

## COC(=O)c1cc(C)n(/C(=N\c2ccccc2)c2ccc(Cl)c(Cl)c2)n1
Rattus norvegicus [15]
  Blood glucose: 101.5%
Rattus norvegicus [16]
  Change: 24.3%
